Reference: ChEMBL document CHEMBL4270526, “A novel NAE/UAE dual inhibitor LP0040 blocks neddylation and ubiquitination leading to growth inhibition and apoptosis of cancer cells” (Eur J Med Chem, 2018)
pIC50: −log10 of the molar value. Calls of active or inactive are those of the source. No cut-off for these calls is given here.

Assays:
[1] = Antiproliferative activity against human LO2 cells after 48 hrs by CCK8 assay; type: cell-based, L02; conditions: read-out: LC50
HCT-116 = assay: Antiproliferative activity against human HCT116 cells after 48 hrs by CCK8 assay; type: functional, cell-based; conditions: HCT-116, 48 h
Procedure, shortened: (§1)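 Cells seeded at 6 × 10^3 cells/well and left 12 h at 37 °C, 5% CO2. Medium then replaced with serial compound dilutions, bortezomib as positive control. After 48 h, CCK-8 added for 4 h and absorbance read at 450 nm. Three repeats; IC50 from normalized nonlinear regression of inhibition curves.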

AGS [2] = assay: Inhibition of UAE in human AGS cells assessed as reduction in Ubc10-Ub conjugation level at 2 to 10 uM after 24 hrs by Western blot analysis; type: cell-based
Procedure, shortened: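 AGS cells (Ham's F12/10% FBS) exposed to 2, 4, 6, 8 or 10 µM compound, or 0.1% DMSO, for 24 h. RIPA lysates of equal protein run on non-reducing SDS-PAGE. Western blot for Ubc10-Ub or USE1-Ub, with densitometry. Three repeats.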

AGS [3] = assay: Cell cycle arrest in human AGS cells assessed as accumulation at sub-G1 phase at 4 uM after 24 hrs by propidium iodide staining based flow cytometry; type: functional
Procedure, shortened: (§2)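 AGS cells seeded at 1 × 10^5/well and attached 24 h at 37 °C, 5% CO2. Exposed to 4 μM compound for varying times, then fixed in 70% ethanol at −20 °C overnight. Stained with PI/RNase buffer 15–20 min in the dark; 20000 cells per sample read by flow cytometry (488 nm excitation, FL-3 630 nm). Three repeats.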

AGS [4] = assay: Synergistic antiproliferative activity against human AGS cells assessed as combination index constant at 1.25 uM after 48 hrs in presence of 10 nM BTZ by CCK8 assay; type: functional
Procedure, shortened: (§3)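 AGS cells at 6×10^3/well attached for 12 h, then exposed for 48 h to compound, bortezomib, or both at set concentrations. CCK-8 added for 4 h, then OD read at 450 nm. Inhibition rates E used for q = E(combo)/(E1+E2−E1×E2). Triplicate experiments.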

[5] = biological target: Cyclin-dependent kinase 1 (Homo sapiens) (UniProt P06493); assay: Inhibition of CDK1 (unknown origin) at 30 uM relative to control
AGS [6] = assay: Induction of apoptosis in human AGS cells assessed as necrotic cells at 8 uM after 36 hrs by Annexin-V-FITC/propidium iodide staining based flow cytometry (reference value: 1.01%); type: functional
[7] = biological target: T1, NEDD8 activating enzyme (Homo sapiens) (UniProt Q8TBC4+Q13564); assay: Inhibition of NAE-mediated CRL neddylation in human AGS cells assessed as increase in NRF2 level up to 10 uM after 24 hrs by Western blot analysis; type: cell-based
Procedure, shortened: (§4)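 AGS cells given 2, 4, 6, 8 or 10 μM compound or 0.1% DMSO for 24 h, washed in ice-cold PBS and lysed in RIPA on ice. Equal protein loads run by SDS-PAGE: non-reducing for NEDD8/SUMO/Ub conjugates, reducing for p27, NRF2, CDT1 and cleaved caspase-3. Blotted to PVDF with primary antibody overnight at 4 °C and HRP secondary, ECL detection, densitometry. Three repeats.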

AGS [8] = assay: Synergistic antiproliferative activity against human AGS cells assessed as combination index constant at 1.25 uM after 48 hrs in presence of 7.5 nM BTZ by CCK8 assay; type: functional; procedure, shortened: as §3
AGS [9] = assay: Induction of apoptosis in human AGS cells after 36 hrs by Annexin-V-FITC/propidium iodide staining based flow cytometry; type: functional, cell-based
[10] = biological target: cAMP-dependent protein kinase catalytic subunit alpha (Homo sapiens) (UniProt P17612); assay: Inhibition of PKAalpha (unknown origin) at 30 uM relative to control
AGS [11] = assay: Induction of apoptosis in human AGS cells assessed as late apoptotic cells at 8 uM after 36 hrs by Annexin-V-FITC/propidium iodide staining based flow cytometry (reference value: 1.71%); type: functional
AGS [12] = assay: Induction of apoptosis in human AGS cells assessed as necrotic cells at 10 uM after 36 hrs by Annexin-V-FITC/propidium iodide staining based flow cytometry (reference value: 1.01%); type: functional
[13] = Antiproliferative activity against HUVEC after 48 hrs by CCK8 assay; type: cell-based; conditions: human, read-out: LC50
AGS [14] = assay: Induction of apoptosis in human AGS cells assessed as early apoptotic cells at 4 uM after 36 hrs by Annexin-V-FITC/propidium iodide staining based flow cytometry (reference value: 4.44%); type: functional
K562 = assay: Antiproliferative activity against human K562 cells after 48 hrs by CCK8 assay; type: functional, cell-based; conditions: K562, 48 h; procedure, shortened: as §1
[15] = biological target: T1, NEDD8 activating enzyme (Homo sapiens); assay: Inhibition of recombinant human NAE assessed as reduction in Ubc12-NEDD8 conjugation level pretreated for 10 mins followed by Mg2+ and ATP addition measured after 60 mins by Western blot analysis; type: protein-complex assay
Procedure, shortened: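 Cell-free assay with recombinant human NAE 2.5 µM, NEDD8 250 µM and E2 Ubc12 50 µM (stock concentrations) plus inhibitor, preincubated 10 min at 37 °C. Reaction started with 10 mM Mg2+/ATP (stock), run 60 min at 37 °C, quenched with EDTA. Non-reducing 15% SDS-PAGE, Ubc12-NEDD8 thioester detected by western blot. No-ATP negative control.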

AGS [16] = assay: Cell cycle arrest in human AGS cells assessed as accumulation at G1 phase at 4 uM after 4 to 48 hrs by propidium iodide staining based flow cytometry (reference value: 22.82%); type: functional; procedure, shortened: as §2
[17] = biological target: T1, NEDD8 activating enzyme (Homo sapiens); assay: Inhibition of NAE-mediated CRL neddylation in human AGS cells assessed as increase in CDT1 level up to 10 uM after 24 hrs by Western blot analysis; type: cell-based; procedure, shortened: as §4
[18] = biological target: Serine/threonine-protein kinase Chk1 (Homo sapiens) (UniProt O14757); assay: Inhibition of CHK1 (unknown origin) at 30 uM relative to control
AGS [19] = assay: Synergistic antiproliferative activity against human AGS cells assessed as combination index constant at 1 uM after 48 hrs in presence of 7.5 nM BTZ by CCK8 assay; type: functional; procedure, shortened: as §3
AGS [20] = assay: Synergistic antiproliferative activity against human AGS cells assessed as combination index constant at 1.5 uM after 48 hrs in presence of 7.5 nM BTZ by CCK8 assay; type: functional; procedure, shortened: as §3
Homo sapiens = species: Homo sapiens; assay: Inhibition of UAE (unknown origin) assessed as reduction in Ubc10-Ub conjugation level up to 10 uM pretreated for 10 mins followed by Mg2+ and ATP addition measured after 60 mins by Western blot analysis
Procedure, shortened: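 Cell-free assay with UAE 2.5 µM, Ub 250 µM and E2 Ubc10 50 µM (stock concentrations) plus inhibitor, preincubated 10 min at 37 °C. Reaction started with 10 mM Mg2+/ATP (stock), run 60 min at 37 °C, quenched with EDTA. Non-reducing 15% SDS-PAGE, Ubc10-Ub thioester detected by western blot. No-ATP negative control.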

AGS [21] = assay: Induction of apoptosis in human AGS cells assessed as increase in cleaved caspase-3 level up to 10 uM after 24 hrs by Western blot analysis; type: functional, cell-based; procedure, shortened: as §4
AGS [22] = assay: Synergistic antiproliferative activity against human AGS cells assessed as combination index constant at 1.5 uM after 48 hrs in presence of 10 nM BTZ by CCK8 assay; type: functional; procedure, shortened: as §3

Chain of Serine/threonine-protein kinase Chk1 (Homo sapiens) (O14757 whole entry): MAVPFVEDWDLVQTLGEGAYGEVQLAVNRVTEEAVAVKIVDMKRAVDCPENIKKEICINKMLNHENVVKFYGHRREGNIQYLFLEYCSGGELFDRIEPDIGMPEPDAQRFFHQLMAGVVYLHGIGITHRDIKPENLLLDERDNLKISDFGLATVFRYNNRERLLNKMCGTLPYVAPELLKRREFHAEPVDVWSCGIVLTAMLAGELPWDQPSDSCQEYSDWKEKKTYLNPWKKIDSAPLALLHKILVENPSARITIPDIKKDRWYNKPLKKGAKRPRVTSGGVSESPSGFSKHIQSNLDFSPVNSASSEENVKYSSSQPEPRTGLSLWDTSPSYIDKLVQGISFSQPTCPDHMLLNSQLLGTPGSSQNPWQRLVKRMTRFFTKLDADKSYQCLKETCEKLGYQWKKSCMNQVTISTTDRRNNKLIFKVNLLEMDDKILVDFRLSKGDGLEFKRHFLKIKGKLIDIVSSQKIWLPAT
Chain of Cyclin-dependent kinase 1 (Homo sapiens) (P06493 whole entry, looked up): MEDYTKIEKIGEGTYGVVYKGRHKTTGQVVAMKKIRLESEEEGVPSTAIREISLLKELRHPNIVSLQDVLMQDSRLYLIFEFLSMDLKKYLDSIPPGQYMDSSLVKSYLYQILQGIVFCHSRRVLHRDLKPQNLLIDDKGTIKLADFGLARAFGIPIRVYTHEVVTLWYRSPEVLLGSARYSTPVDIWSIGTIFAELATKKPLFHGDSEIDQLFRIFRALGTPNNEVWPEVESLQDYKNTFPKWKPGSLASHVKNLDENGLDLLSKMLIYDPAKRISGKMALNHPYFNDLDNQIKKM

For `O=c1cc(-c2ccc(-c3ccccc3)cc2)c2ccc(N3CCC(NCCc4ccccc4)CC3)cc2o1`, the CC50 at 48 h [1] was 13.5 µM, the pIC50 (HCT-116) was 5.88 and the inhibition (AGS [2]) was “Active”. The Activity (AGS [3]) was “Active”, the CI (AGS [4]) was 1.75 and the inhibition [5] was -1.18%. The Activity (AGS [6]) was 4.71%, the inhibition [7] was “Active” and the CI (AGS [8]) was 3.1. The Activity (AGS [9]) was “Dose-dependent effect”, the inhibition [10] was 5.17% and the Activity (AGS [11]) was 35.01%. The Activity (AGS [12]) was 9.14%, the CC50 at 48 h [13] was 10.7 µM and the Activity (AGS [14]) was 7.77%. For the same compound, the pIC50 (K562) was 5.61, the inhibition [15] was “Dose-dependent effect” and the Activity (AGS [16]) was 48.88%. For the same compound, the inhibition [17] was “Active”, the inhibition [18] was 1.01% and the CI (AGS [19]) was 1.13. The CI (AGS [20]) was 1.05, the inhibition (Homo sapiens) was “Active” and the Activity (AGS [21]) was “Active”. For the same compound, the CI (AGS [22]) was 1.35.
